An excerpt weighted towards active compounds, which were near 2.3% of everything screened.
TRPC6 inh: blocks the mouse TRPC6 cation channel. AID 2553. Q61143. hit rate 1.1% among 310,000. HEK293-TRPC6, membrane potential dye, ACh-evoked depolarization; hits give low values. B-score at 10 µM;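 active = B-score under library mean minus 3 SD, initial fluorescence not abnormally high, positive integrated signal ratio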;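 also: B-score derived from integrated fluorescence ratio over the kinetic read; more negative B-score means stronger inhibition of depolarization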
Target sequence (Q61143 whole entry, looked up): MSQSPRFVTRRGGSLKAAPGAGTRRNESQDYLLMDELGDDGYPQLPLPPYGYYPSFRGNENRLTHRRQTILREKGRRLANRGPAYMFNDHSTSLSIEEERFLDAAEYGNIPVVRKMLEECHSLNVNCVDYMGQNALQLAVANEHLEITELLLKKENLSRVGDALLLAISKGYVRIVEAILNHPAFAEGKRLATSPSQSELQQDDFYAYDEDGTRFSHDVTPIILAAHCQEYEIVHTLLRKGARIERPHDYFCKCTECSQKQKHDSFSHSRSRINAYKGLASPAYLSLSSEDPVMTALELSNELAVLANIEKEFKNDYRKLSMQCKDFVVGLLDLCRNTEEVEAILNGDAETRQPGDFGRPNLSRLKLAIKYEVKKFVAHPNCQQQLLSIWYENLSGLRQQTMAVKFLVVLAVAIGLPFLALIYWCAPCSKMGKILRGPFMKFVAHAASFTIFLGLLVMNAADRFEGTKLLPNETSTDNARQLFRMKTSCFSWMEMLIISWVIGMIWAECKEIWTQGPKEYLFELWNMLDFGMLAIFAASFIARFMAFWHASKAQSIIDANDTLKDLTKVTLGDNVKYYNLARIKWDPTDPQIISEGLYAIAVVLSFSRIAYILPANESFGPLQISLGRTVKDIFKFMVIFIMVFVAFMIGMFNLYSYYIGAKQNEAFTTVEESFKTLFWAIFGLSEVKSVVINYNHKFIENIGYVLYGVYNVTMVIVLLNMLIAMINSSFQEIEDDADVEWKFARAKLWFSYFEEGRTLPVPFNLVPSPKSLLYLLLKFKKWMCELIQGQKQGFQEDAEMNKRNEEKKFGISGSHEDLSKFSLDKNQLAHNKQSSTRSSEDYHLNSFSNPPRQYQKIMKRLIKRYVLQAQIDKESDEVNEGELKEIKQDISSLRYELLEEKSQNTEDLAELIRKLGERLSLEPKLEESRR
TRPC4 block: blocks the mouse TRPC4 cation channel; HEK293 TRPC4beta/mu-opioid, DAMGO-evoked Fluo4 calcium flux; hits give low values; AID 2247; B-score at 10 µM; hit rate 0.39% among 300,000; Q9QUQ5;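 active = B-score over 3 SD under the library average, no early fluorescence shift, positive overall ratio signal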
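Assay system: Stable TRPC4beta/mu-opioid receptor HEK293 cells | Reagent: DAMGO in two steps, submaximal then maximal | Compound dosing: Single concentration per test compound | Signal: Fluo4 Ca2+ flux fluorescence | Evaluation: Per-well B score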
TRPC4 agonist: TRPC4 (mouse) channel activation; Q9QUQ5; HEK293 TRPC4beta/mu-opioid, Fluo4 calcium fluorescence; hits give high values; B-score at 10 µM; hit rate 0.49% among 310,000;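 active = B-score above 5 SD of library B-scores, and initial fluorescence ratio not above library mean plus 5 SD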;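 also: positive B-score marks a calcium rise read as TRPC4 activation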
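System: HEK293 cells stably co-expressing mouse TRPC4beta and mu-opioid receptor; Schedule: Fluo4 dye loading 45 min at room temperature, 110 s recording; Detection: Fluo4 fluorescence, kinetic; Evaluation: B-scored integrated calcium fluorescence ratio; Controls: buffer (low) and maximal DAMGO (high).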
TRPC4 PAM: allosteric potentiators of mouse TRPC4 channel. HEK293 TRPC4beta/mu-opioid, DAMGO EC20, Fluo-4 Ca2+ flux; hits give high values. B-score at 10 µM. hit rate 0.42% among 310,000;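 active = B-score of calcium response area above 5 SD of library B-scores, with initial fluorescence ratio within 5 SD of library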;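 also: B-score of integrated fluorescence ratio over time as area under calcium response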
TRPC6 act: activates the mouse TRPC6 cation channel. Q61143. HEK293-TRPC6 membrane potential dye fluorescence; hits give high values. B-score at 10 µM. hit rate 0.13% among 310,000. AID 2550;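 active = B-score of the integrated fluorescence ratio above library mean plus 3 SD, and starting fluorescence ratio within library mean plus 5 SD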;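 also: higher score means more depolarization so channel activation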
TRPC4 sel inh 2: mouse TRPC4 off-target activity of TRPC6 inhibitors, second screen; shares compounds with TRPC6 inh; HEK293 TRPC4/MOR, membrane potential dye fluorescence; channel activated by saturating DAMGO dose; inhibition, % at 10 µM; hit rate 42% among 920; AID 2776;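 active = compounds whose fluorescence signal differed from control wells by over 3 SD, either direction, in both duplicate plates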
TRPC4 spec: mouse TRPC4 off-target activity of TRPC6 inhibitors; shares compounds with TRPC6 inh; HEK293 TRPC4/mu-opioid, membrane potential fluorescence; activity change, negative = inhibition, % at 10 µM; hit rate 61% among 920; AID 2777;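 active = rise or fall in signal beyond 3 SD of buffer-only wells in both replicate plates, either sign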;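 also: integrated kinetic ratio of fluorescence range over baseline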
HEK293 MPD ctr 2-1: second check of TRPC6 inhibitor effects in parental HEK293 cells | shares compounds with TRPC6 inh | parental HEK293 membrane potential dye fluorescence; maximal acetylcholine challenge after compound addition | signal change vs control, % at 10 µM | hit rate 31% among 920 | AID 2779;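 active = membrane potential signal moving either way by over 3 SD of the maximum-effect control, in both duplicate plates, meaning non-specific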
HEK293 MPD ctr-1: parental HEK293 nonspecific activity of TRPC6 inhibitors | AID 2780 | shares compounds with TRPC6 inh | hit rate 60% among 920 | parental HEK293 membrane potential dye fluorescence | membrane potential signal change, % at 10 µM;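 active = membrane potential signal shifting up or down by more than 3 SD of buffer-only wells, on both duplicate plates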
HEK293 MPD ctr-2: counter-screen for TRPC6 modulators: effect in parental HEK293 cells; membrane potential dye fluorescence; hit rate 51% among 2,400; shares compounds with TRPC6 inh; membrane potential signal change, % at 10 µM;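 active = membrane potential signal moves up or down beyond 5 SD from buffer-only wells, on both duplicate plates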
HEK293 MPD ctr 2-2: second check of TRPC6 modulator effects in parental HEK293 cells; AID 488926; hit rate 14% among 2,400; membrane potential dye fluorescence; after compound, maximal acetylcholine stimulation; shares compounds with TRPC6 inh; inhibition, % at 10 µM;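 active = membrane potential signal drops by more than 5 SD from the mean control signal, in both duplicate plates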;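 also: plate controls were acetylcholine ECmax control wells for no effect and buffer only wells for full effect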
TRPC4 ctr mod: selectivity of TRPC6 modulators against mouse TRPC4 | shares compounds with TRPC6 inh | HEK293 TRPC4/mu-opioid, membrane potential fluorescence | percent change from control (negative = decrease, positive = increase), % at 10 µM | hit rate 69% among 2,400 | AID 488927;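 active = membrane potential signal moved up or down beyond 5 SD of buffer control wells, in both duplicate plates, actives on both sides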;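 also: plate controls were assay buffer wells for no effect and DAMGO maximal-effect wells for full effect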
TRPC4/MOR inh 2: second selectivity test of TRPC6 modulators against mouse TRPC4; shares compounds with TRPC6 inh; HEK293 TRPC4/mu-opioid, membrane potential dye fluorescence; stimulated with maximal-effect DAMGO; inhibition, % at 10 µM; hit rate 55% among 2,400; AID 488928;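 active = drop in membrane potential signal beyond 5 SD of the control wells in both duplicate plates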;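 also: TRPC4 counter screen for TRPC6 hits run under conditions tuned for TRPC6 not TRPC4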
TRPC6 inh conf: mouse TRPC6 inhibitor confirmation; shares compounds with TRPC6 inh; hit rate 43% among 3,300; AID 488960; inhibition, % at 10 µM; HEK293-TRPC6, membrane potential dye, ACh-evoked depolarization;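 active = fluorescence ratio falls more than 5 SD below the full-stimulation control mean, in both duplicate runs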;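 also: integrated fluorescence ratio of peak minus minimum over baseline after agonist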
TRPC6 act confirm: confirmation of mouse TRPC6 activators | activation, % at 10 µM | HEK293-TRPC6 membrane potential dye fluorescence, FDSS | hit rate 11% among 2,800 | shares compounds with TRPC6 inh;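 active = ratio signal rise beyond 5 SD above unstimulated control wells' mean, seen in both duplicate runs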;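 also: plate controls were buffer EC0 wells for no effect and acetylcholine ECmax response for full effect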
Starred values were filed as active, the others as inactive; i = inactive; . = not tested or not shown; + = active, no number.

SMILES	TRPC6 inh	TRPC4 block	TRPC4 agonist	TRPC4 PAM	TRPC6 act	HEK293 MPD ctr-2	HEK293 MPD ctr 2-2	TRPC4 ctr mod	TRPC4/MOR inh 2	TRPC6 inh conf	TRPC6 act confirm	others
O=C(Nc1sc2c(c1C(=O)NCCCO)CCCC2)c1ccccc1	i	i	i	i	i	.	.	.	.	.	.
CNCc1c(OCc2ccccc2F)ccc2ccccc12	i	i	i	i	i	.	.	.	.	.	.
N#C/C(=C/c1ccc(N2CCOCC2)o1)C(=O)Nc1ccccc1	i	i	i	i	50*	+	+	134%*	i	.	322%*
CCOc1cc2c3c(c1)C(C)=CC(C)(C)N3C(=O)C2=O	i	i	i	i	i	.	.	.	.	.	.
CCN(CC)CCn1c(=N)n(CCOc2ccccc2)c2ccccc21	-12*	i	i	i	i	.	.	.	.	i	i	TRPC4 sel inh 2=52%*;TRPC4 spec=15%*;HEK293 MPD ctr 2-1=272%*;HEK293 MPD ctr-1=6.5%*
Cc1cc(C)n2nc(C(=O)OCC(=O)Nc3ccc(F)cc3F)nc2n1	i	i	i	i	i	.	.	.	.	.	.
CCOC(=O)c1[nH]c2ccccc2c1CCCN1C(=O)c2ccccc2C1=O	-6.9*	i	i	i	i	.	.	.	.	i	i	TRPC4 sel inh 2=i;TRPC4 spec=i;HEK293 MPD ctr 2-1=i;HEK293 MPD ctr-1=i
CC1CCN(CC(C)OC(=O)c2ccc3c(c2)OCCO3)CC1 (stereo not drawn)	-5.2*	i	i	i	i	120%*	i	15%*	i	i	.
Cc1ccccc1C(=O)N1CCN(c2ccc([N+](=O)[O-])c(N3CCOCC3)c2)CC1	-5.4*	i	i	i	i	i	i	i	i	i	i
Cc1ccc(/C=c2/sc3n(c2=O)CCCN=3)o1	i	i	i	i	i	.	.	.	.	.	.
Cn1c(/C=C/c2ccccc2)nc2ccccc21	-7.9*	i	i	i	i	.	.	.	.	i	i	TRPC4 sel inh 2=23%*;TRPC4 spec=3.3%*;HEK293 MPD ctr 2-1=i;HEK293 MPD ctr-1=-204%*
CCCC(c1nnnn1CC1CCCO1)N1CCN(c2nc3ccccc3s2)CC1 (stereo not drawn)	i	i	i	i	i	.	.	.	.	.	.
COc1ccc(S(=O)(=O)N2CCCCCC2)cc1C(=O)NCCOc1ccc(C)cc1	-5.5*	i	i	i	i	172%*	i	27%*	i	i	.
c1ccc(COc2cccc(CNCc3ccccn3)c2)cc1	i	i	i	i	i	.	.	.	.	.	.
CCCCCCn1cc(C(=O)O)c(=O)c2cc(F)c(N3CCN(C)CC3)cc21	-5.5*	i	i	i	i	-268%*	70%*	-52%*	52%*	44%*	i
CN(C)c1cc[n+](CC(=O)Nc2ccc(OC(F)F)cc2)cc1	i	i	i	i	i	.	.	.	.	.	.
O=C(C/C=N\OCc1ccc([N+](=O)[O-])cc1)Nc1ccc(F)cc1F	i	i	i	i	i	.	.	.	.	.	.
COC(=O)CS(=O)(=O)c1cc(Br)cc2c1N(C(C)=O)CC2	i	i	i	i	i	.	.	.	.	.	.
CC[C@H](C)[C@H](NC(=O)OCc1ccccc1)C(=O)Nc1ccc(NC(C)=O)cc1	i	i	i	i	i	.	.	.	.	.	.
CCOc1ccc(S(=O)(=O)N2CCc3cc(OC)c(OC)cc3C2)cc1	i	i	i	i	12*	i	i	10%*	i	.	114%*
CC(=O)NC1=NN(C(C)=O)C(c2ccc(F)cc2)S1 (stereo not drawn)	i	i	i	i	i	.	.	.	.	.	.
Cc1ccc(-n2cc(CNCCN3CCOC3=O)c(-c3cccc(C)c3)n2)cc1	-5.8*	i	i	i	i	i	i	10%*	58%*	i	i
CCOC(=O)c1c[nH]c2c(Cl)c(Cl)ccc2c1=O	-10*	i	i	i	i	.	.	.	.	i	i	TRPC4 sel inh 2=i;TRPC4 spec=-25%*;HEK293 MPD ctr 2-1=i;HEK293 MPD ctr-1=-298%*
NCCSc1c(-c2ccc(Cl)cc2)[nH]c2ccccc12	-6.7*	i	129*	i	i	.	.	.	.	69%*	i	TRPC4 sel inh 2=23%*;TRPC4 spec=-12%*;HEK293 MPD ctr 2-1=i;HEK293 MPD ctr-1=-323%*
Cc1sc(NC(=O)c2ccccc2)c(C(=O)NCCN(C)C)c1C	-11*	i	148*	i	i	-161%*	i	-31%*	74%*	62%*	i
SMILES	TRPC6 inh	TRPC4 block	TRPC4 agonist	TRPC4 PAM	TRPC6 act	HEK293 MPD ctr-2	HEK293 MPD ctr 2-2	TRPC4 ctr mod	TRPC4/MOR inh 2	TRPC6 inh conf	TRPC6 act confirm	others
Cc1c(C)n(CCCN(C)C)c2ncnc(Nc3ccc(F)cc3)c12	-6.3*	i	i	i	i	-144%*	i	-30%*	38%*	40%*	i
CCOc1ccc(Br)cc1/C=N/O	-5.9*	-6*	i	i	16*	124%*	i	22%*	i	58%*	132%*
CCNCCOC(c1ccccc1)c1ccccc1	-5.8*	i	i	i	i	142%*	i	27%*	36%*	i	.
Cc1cccc(Nc2cc(C)nc3ccccc23)c1	-6*	i	i	i	i	-140%*	60%*	-26%*	73%*	66%*	i
Cc1cccc(OCC(=O)NC(=S)NNC(=O)c2ccncc2)c1	i	i	i	i	i	.	.	.	.	.	.
Cc1cc(NS(=O)(=O)c2ccc(NC(=S)Nc3ccc(Cl)cc3C)cc2)no1	i	i	i	i	i	.	.	.	.	.	.
